High-throughput results from PubChem.
The list is not random: actives were taken first. Their share in the collection is about 1.3%.
S1P4 antagonist: antagonists of human S1P4 receptor; O95977; S1P4-expressing cells, antagonist mode, reporter read-out; inhibition, % at 4.98 µM; actives 0.26% (n = 220,000); in the data active means inhibition above about 29%;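 further: 0% = wells stimulated with agonist and 100% = vehicle wells without agonist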
S1P3 antagonist: antagonists of human S1P3 receptor; Q99500; CHO S1P3 NFAT-BLA reporter, FRET fluorescence, antagonist mode; actives 0.27% (n = 170,000); inhibition, % at 4.98 µM;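 active means inhibition above the plate cutoff, the mean inhibition of test wells on that plate plus 3 SD, cut at about 28% in these data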;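 further: cells challenged with S1P at its EC80 of 0.8 µM; blue over green emission ratio from cleaved BLA substrate after 4 h stimulation; 0% = S1P-stimulated wells and 100% = unstimulated DMSO-only wells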
TbHK1 inh: T. brucei hexokinase 1 inhibition. actives 0.11% (n = 220,000). recombinant TbHK1, G6PDH-coupled NADH A340. inhibition, % at 10 µM;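 active means inhibition of 50% or more in the single-dose primary screen; inactive means inhibition below 50%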
S1P4 agonist: activates the human S1P4 receptor. activation, % at 4.98 µM. S1P4-expressing cell line, agonist reporter assay. actives 0.35% (n = 220,000). O95977; in the data active means activation above about 11%;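 further: 0% = DMSO vehicle and 100% = reference agonist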
Dynein transport: blocks dynein driven cargo transport along microtubules. actives 0.47% (n = 220,000). 3617.4 mouse cells, GR-EGFP nuclear translocation imaging; test concentration mostly 20 µM; stimulated with dexamethasone, 1 µM; hits give low values. z-score, hits read low;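 active means plate z-score of nuclear minus cytoplasmic receptor signal below a set negative limit, without overly bright fluorescence or cell loss, cut at about -3.5 in these data, passing the limit was not always enough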;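 further: z-score of nuclear minus cytoplasmic ring GR-EGFP intensity difference per well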
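medium = tetracycline-free induction medium containing charcoal-stripped FBS | also added = 1.0 µM final dexamethasone stimulus | schedule = 48 h induction, 1 h compound, 30 min dex at 37 °C | technique = fixed, Hoechst-stained cells imaged at 10x for EGFP | measure = GR-EGFP nuclear translocation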
Calb biofilm kill: mixture kills Candida albicans biofilm cells | C. albicans biofilm persisters + clotrimazole, fluorescence viability; primary screen in compound mixtures of four per well | inhibition, % at 7.6 µM | actives 0.02% (n = 120,000);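 active means inhibition above 30.3% in the primary screen of four-compound pools, then above 30% when the compound was retested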;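 further: compounds exposed to preformed 24 h biofilms for 48 h; 0% = untreated biofilm control and 100% = clotrimazole plus chlorhexidine kill blank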
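Incubation: 24 h biofilm formation, then 48 h compound exposure, 37 °C | Material: C. albicans biofilms | Buffer or medium: RPMI/MOPS medium, pH 7.0 | Measured by: 2-h Alamar Blue fluorescence, 535/590 nm excitation/emission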
Dynein confirm: dynein cargo transport inhibition, confirmation. shares compounds with Dynein transport. 3617.4 GR-EGFP nuclear translocation imaging, dexamethasone-induced. calls only at 20 µM. actives 69% (n = 1,000). AID 463116;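 active means inhibition of receptor movement into the nucleus at or above a set limit in both runs, with normal cell brightness and cell count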;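 further: dexamethasone at 1 µM final in well for 30 min; nuclear minus cytoplasmic GR-EGFP mean intensity difference in channel 2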
S1P4 antag conf: confirmation of human S1P4 receptor antagonists; shares compounds with S1P4 antagonist; S1P4-expressing cell line, antagonist mode, reporter read-out; inhibition, % at 4.98 µM; actives 71% (n = 520); AID 1524; in the data active means inhibition above about 30%
S1P1 antagonist: counter-screen for S1P4 antagonists: antagonists of human S1P1; AID 1564; cell-based S1P1 antagonist counterscreen, inhibition; shares compounds with S1P4 antagonist; actives 37% (n = 520); inhibition, % at 4.98 µM; in the data active means inhibition above about 40%;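 further: receptor stimulated with S1P near its EC80; 0% = agonist stimulated wells and 100% = vehicle only wells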
Target sequence (P21453 whole entry, looked up): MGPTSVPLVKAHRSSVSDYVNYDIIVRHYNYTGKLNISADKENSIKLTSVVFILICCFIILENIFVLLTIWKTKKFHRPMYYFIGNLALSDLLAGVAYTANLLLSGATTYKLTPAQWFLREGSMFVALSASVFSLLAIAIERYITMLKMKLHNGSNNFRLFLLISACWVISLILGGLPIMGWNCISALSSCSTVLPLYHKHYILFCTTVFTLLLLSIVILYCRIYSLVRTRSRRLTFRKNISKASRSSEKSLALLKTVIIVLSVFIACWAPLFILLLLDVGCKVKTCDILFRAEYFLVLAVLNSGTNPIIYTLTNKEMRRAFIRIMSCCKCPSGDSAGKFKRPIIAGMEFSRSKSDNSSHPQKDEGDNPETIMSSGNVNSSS
Numbers without * were called inactive; i = inactive; ? = inconclusive; . = no result shown; + = active, no number.

SMILES	S1P4 antagonist	S1P3 antagonist	TbHK1 inh	S1P4 agonist	Dynein transport	Calb biofilm kill	Dynein confirm	S1P4 antag conf	S1P1 antagonist
O=C(NCc1cccnc1)/C(=C/c1ccc(-c2cccc(Cl)c2)o1)S(=O)(=O)c1ccccc1	65*	.	-10	0	-3.9*	.	+	105*	72*
C/C(=C/CCC(C)C1CCC2(C)C3CCC4C(C)(C)C(=O)CCC4(C)C3=CCC12C)C(=O)O (stereo not given)	.	.	1	.	-0.43	11	.	.	.
COc1ccc(NC(=O)/C(Cl)=C(/Cl)S(=O)Cc2ccccc2)cn1 (stereo not given)	91*	.	-2	-3	-5.4*	.	+	123*	68*
COC(=O)c1cc(=O)n(Cc2ccco2)c(=Nc2ccc(F)c(Cl)c2)s1	34*	0	-5	0	-3.9*	.	+	102*	60*
CN1CCN(NC(=O)CSc2ccc(Cl)cc2Cl)CC1	-22	-2	2	2	-0.43	7	.	.	.
CC(=O)Cn1ncc(Br)c(Br)c1=O	33*	-6	3	-2	-4.6*	16	+	111*	51*
Cc1cc(N2CCC(C)CC2)c(F)cc1[N+](=O)[O-]	-11	.	-7	-1	0.015	.	.	.	.
Cc1cc(NC(=O)CCCS(=O)(=O)c2nc(-c3cccs3)cc(C(F)(F)F)n2)no1	40*	-10	-31	0	-4.8*	.	?	111*	45*
O=C(OCn1ncc(Cl)c(Cl)c1=O)c1ccc(F)cc1	-18	.	4	-5	-2.9	.	.	.	.
CCCCCCc1cc2cc(C(=O)NC)c(=N)oc2cc1O	-14	.	20	8	-7.5*	.	+	.	.
CCc1[nH]c(C(=O)O)c(C)c1C(=O)OC	8	-2	-5	0	-0.98	18	.	.	.
CCC(=O)Nc1ccc(OC)cc1OC	-13	-31	5	0	0.53	.	.	.	.
CCOCCCNC(=O)C(c1ccc(OC)cc1)N(Cc1ccc2c(c1)OCO2)C(=O)c1ccccc1O (stereo not given)	-5	12	6	0	0.51	18	.	.	.
CS(=O)(=O)c1nc(-c2ccc(F)cc2)cc(C(F)(F)F)n1	70*	-10	-10	-3	-3.9	10	i	117*	21
O=C(OCn1ncc(Br)c(Br)c1=O)c1c(F)cccc1F	59*	.	-8	-2	-4.8*	.	+	116*	12
CCCCN(C(=O)Cn1ncc(Cl)c(Cl)c1=O)c1c(N)n(CC(C)C)c(=O)[nH]c1=O	2	-13	-3	0	-1.3	8	.	.	.
COc1cccc(-n2nc(C#N)c(Cl)cc2=O)c1	94*	-13	-10	-3	-6.2*	6	+	104*	0
O=C1CN(C(=O)Cn2ncc(Cl)c(Cl)c2=O)c2ccccc2N1	38*	4	-8	-4	-6.8*	15	+	117*	69*
COc1ccc(CN(CC2CCC(C(=O)O)CC2)C(=S)Nc2ccccc2C)cc1 (stereo not given)	-4	-5	-1	-1	0.41	15	.	.	.
COc1ccc(-n2ncc(Cl)c(Cl)c2=O)cc1	95*	2	-8	0	-6.8*	12	+	118*	57*
CN(C)N1C(N)=C(C#N)C(c2cccs2)C2=C1CC(C)(C)CC2=O (stereo not given)	-25	-27	-10	1	0.19	14	.	.	.
O=c1c(Cl)c(Cl)cnn1Cc1ccc(F)cc1	60*	-1	3	-4	-4.9*	34	+	105*	31
Cc1ccc(S(=O)(=O)CCSc2cccc(C(=O)Nc3ccccc3C(=O)O)c2)cc1	-6	-17	26	0	0.49	19	.	.	.
O=C(Cn1ncc(Cl)c(Cl)c1=O)c1ccc(Cl)cc1	44*	.	0	-1	-4*	9	i	107*	63*
COc1ccc(S(=O)(=O)Nc2ccccn2)cc1OC	-11	-17	-5	1	-2	.	.	.	.
